Assay results from ChEMBL document CHEMBL1137756, “Induction of apoptosis promoted by Bang52; a small molecule that downregulates Bcl-x(L)” (2009).
Active and inactive are the calls of the source. The calls are words filed in the database; no cut-off is given here.

How the values were obtained:
[1] = Cell cycle arrest in human TK6 cells expressing wild type p53 assessed as accumulation at sub-G0/G1 phase after 72 hrs by flow cytometry; type: functional, cell-based
In short: (§1)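 Cells exposed 72 h to vehicle or compound (0.1 μM doxorubicin or 25 μM others) and harvested. Washed twice in ice-cold PBS, then resuspended in hypotonic solution (50 μg/ml propidium iodide, 25 μg/ml RNase, 0.1% sodium citrate, 0.1% Triton X-100) and held 1.5 h at 4°C in the dark. Flow cytometry at 10,000 events per histogram; cell death taken as the sub-G0/G1 fraction.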

TK6 [2] = assay: Cytotoxicity against human TK6 cells expressing wild type p53; type: functional, cell-based
TK6 [3] = assay: Induction of p53 phosphorylation at Ser15 in human TK6 cells expressing wild type p53 at 0.1 uM after 8 hrs by Western blot analysis; type: functional, cell-based
In short: (§2)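 Exposure for 8 h to vehicle, 0.1 μM doxorubicin or 25 μM test agents, followed by protein extraction. Western blots probed for total p53, phospho-p53 (Ser15), p21cip1/Waf1 and β-actin.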

TK6 [4] = assay: Induction of apoptosis in human TK6 cells expressing wild type p53 assessed as decrease in pro-caspase 3 level at 0.1 uM after 8 hrs by Western blot analysis; type: functional, cell-based
In short: (§3)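 Exposure for 8 h to vehicle, 0.1 μM doxorubicin or 25 μM test agents, followed by protein extraction. Western blots probed for cleaved PARP, caspase-3 and β-actin as loading reference.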

TK6 [5] = assay: Induction of apoptosis in human TK6 cells expressing wild type p53 assessed as increase in PARP cleavage at 0.1 uM after 8 hrs by Western blot analysis; type: functional, cell-based; in short: as §3
WTK1 [6] = assay: Induction of apoptosis in human WTK1 cells expressing p53 M237I mutant assessed as increase in cleaved caspase 3 level at 0.1 uM after 8 hrs by Western blot analysis; type: functional, cell-based; in short: as §3
TK6 [7] = assay: Induction of apoptosis in human TK6 cells expressing wild type p53 assessed as increase in cleaved caspase 3 level at 0.1 uM after 8 hrs by Western blot analysis; type: functional, cell-based; in short: as §3
WTK1 [8] = assay: Induction of p53 phosphorylation at Ser15 in human WTK1 cells expressing p53 M237I mutant at 0.1 uM after 8 hrs by Western blot analysis; type: functional, cell-based; in short: as §2
WTK1 [9] = assay: Induction of p53 transcriptional activity in human WTK1 cells expressing p53 M237I mutant assessed as p21-Cip1/Waf1 expression at 25 uM after 8 hrs by Western blot analysis; type: functional, cell-based
In short: (§4)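 TK6 and WTK1 cells (NH32 also run) treated 8 h at 25 μM, vehicle or doxorubicin 0.1 μM. Extracts immunoblotted for p53, phospho-p53 (Ser15), p21cip1/Waf1 and β-actin.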

[10] = Cell cycle arrest in p53 deficient human NH32 cells assessed as accumulation at sub-G0/G1 phase at 0.1 uM after 72 hrs by flow cytometry; type: functional, cell-based; in short: as §1
NH32 [11] = assay: Induction of apoptosis in p53 deficient human NH32 cells assessed as increase in PARP cleavage at 0.1 uM after 8 hrs by Western blot analysis; type: functional, cell-based; in short: as §3
NH32 [12] = assay: Induction of apoptosis in p53 deficient human NH32 cells assessed as decrease in pro-caspase 3 level at 0.1 uM after 8 hrs by Western blot analysis; type: functional, cell-based; in short: as §3
[13] = Cell cycle arrest in human WTK1 cells expressing p53 M237I mutant assessed as accumulation at sub-G0/G1 phase at 0.1 uM after 72 hrs by flow cytometry; type: functional, cell-based; in short: as §1
TK6 [14] = assay: Induction of p53 transcriptional activity in human TK6 cells expressing wild type p53 assessed as p21-Cip1/Waf1 expression at 0.1 uM after 8 hrs by Western blot analysis; type: functional, cell-based; in short: as §2
WTK1 [15] = assay: Induction of p53 transcriptional activity in human WTK1 cells expressing p53 M237I mutant assessed as p21-Cip1/Waf1 expression at 0.1 uM after 8 hrs by Western blot analysis; type: functional, cell-based; in short: as §2
TK6 [16] = assay: Induction of p53 phosphorylation at Ser15 in human TK6 cells expressing wild type p53 at 25 uM after 8 hrs by Western blot analysis; type: functional, cell-based; in short: as §4
WTK1 [17] = assay: Induction of apoptosis in human WTK1 cells expressing p53 M237I mutant assessed as increase in PARP cleavage at 0.1 uM after 8 hrs by Western blot analysis; type: functional, cell-based; in short: as §3
[18] = Cell cycle arrest in human TK6 cells expressing wild type p53 assessed as accumulation at sub-G0/G1 phase at 0.1 uM after 72 hrs by flow cytometry; type: functional, cell-based; in short: as §1
WTK1 [19] = assay: Induction of p53 phosphorylation at Ser15 in human WTK1 cells expressing p53 M237I mutant at 25 uM after 8 hrs by Western blot analysis; type: functional, cell-based; in short: as §4
NH32 [20] = assay: Induction of apoptosis in p53 deficient human NH32 cells assessed as increase in cleaved caspase 3 level at 0.1 uM after 8 hrs by Western blot analysis; type: functional, cell-based; in short: as §3
WTK1 [21] = assay: Induction of apoptosis in human WTK1 cells expressing p53 M237I mutant assessed as decrease in pro-caspase 3 level at 0.1 uM after 8 hrs by Western blot analysis; type: functional, cell-based; in short: as §3
TK6 [22] = assay: Induction of p53 transcriptional activity in human TK6 cells expressing wild type p53 assessed as p21-Cip1/Waf1 expression at 25 uM after 8 hrs by Western blot analysis; type: functional, cell-based; in short: as §4
TK6 [23] = assay: Induction of apoptosis in human TK6 cells expressing wild type p53 assessed as necrotic cell population at 25 uM after 8 hrs using annexin-V and 7-ADD staining by flow cytometry; type: functional
In short: (§5)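 TK6 cells given 25 μM or vehicle for 8 h, washed twice in ice-cold PBS, stained with Annexin-V-PE plus 7-ADD. Flow cytometry assigned quadrant populations as percent of total cells. Histograms representative of three independent experiments.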

NH32 [24] = assay: Induction of apoptosis in p53 deficient human NH32 cells assessed as increase in cleaved caspase 3 level at 25 uM after 8 hrs by Western blot analysis; type: functional, cell-based
In short: (§6)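 TK6, NH32 and WTK1 cells treated 8 h with 25 μM or vehicle; doxorubicin 0.1 μM as comparator. Protein extracts analysed by Western blot probed for cleaved PARP, caspase-3 and β-actin.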

TK6 [25] = assay: Induction of apoptosis in human TK6 cells expressing wild type p53 assessed as live cell population at 25 uM after 8 hrs using annexin-V and 7-ADD staining by flow cytometry; type: functional; in short: as §5
WTK1 [26] = assay: Induction of apoptosis in human WTK1 cells expressing p53 M237I mutant assessed as increase in PARP cleavage at 25 uM after 8 hrs by Western blot analysis; type: functional, cell-based; in short: as §6
WTK1 [27] = assay: Induction of apoptosis in human WTK1 cells expressing p53 M237I mutant assessed as increase in cleaved caspase 3 level at 25 uM after 8 hrs by Western blot analysis; type: functional, cell-based; in short: as §6
WTK1 [28] = assay: Induction of apoptosis in human WTK1 cells expressing p53 M237I mutant assessed as reduction of Bcl-Xl level at 25 uM after 8 hrs by Western blot analysis; type: functional, cell-based
In short: (§7)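 TK6, NH32 and WTK1 cells exposed 8 h to 25 μM, vehicle, or doxorubicin 0.1 μM. Protein extracted and Bcl-xL level assessed by Western blot.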

[29] = Cell cycle arrest in human TK6 cells expressing wild type p53 assessed as accumulation at sub-G0/G1 phase at 25 uM after 72 hrs by flow cytometry; type: functional, cell-based
In short: (§8)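 B lymphoblast lines TK6 (wild-type p53), NH32 (p53−/−) and WTK1 (mutant p53) exposed 72 h to 25 μM against vehicle; doxorubicin 0.1 μM as p53-dependent control. Washed twice in ice-cold PBS, held 1.5 h at 4°C in the dark in hypotonic fluorochrome solution (50 μg/ml propidium iodide, 25 μg/ml RNase, 0.1% citrate, 0.1% Triton X-100). Sub-G0/G1 apoptotic percentage from 10,000 events per flow histogram.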

TK6 [30] = assay: Induction of apoptosis in human TK6 cells expressing wild type p53 assessed as increase in cleaved caspase 3 level at 25 uM after 8 hrs by Western blot analysis; type: functional, cell-based; in short: as §6
TK6 [31] = assay: Induction of apoptosis in human TK6 cells expressing wild type p53 assessed as increase in PARP cleavage at 25 uM after 8 hrs by Western blot analysis; type: functional, cell-based; in short: as §6
TK6 [32] = assay: Induction of apoptosis in human TK6 cells expressing wild type p53 assessed as late stage apoptotic cell population at 25 uM after 8 hrs using annexin-V and 7-ADD staining by flow cytometry; type: functional; in short: as §5
NH32 [33] = assay: Induction of apoptosis in p53 deficient human NH32 cells assessed as increase in PARP cleavage at 25 uM after 8 hrs by Western blot analysis; type: functional, cell-based; in short: as §6
TK6 [34] = assay: Induction of apoptosis in human TK6 cells expressing wild type p53 assessed as depolarization of inner mitochondrial membrane potential at 25 uM after 8 hrs by flow cytometry relative to CCCP; type: functional, cell-based
In short: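 TK6 cells exposed 8 h to 25 μM, vehicle, or CCCP 100 μM as depolarisation control. Cells washed in ice-cold PBS and resuspended in PBS. Membrane potential read by flow cytometry as FL1 (JC-1 monomers) versus FL2 (aggregates) dual-parameter plots. Representative of three independent experiments.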

WTK1 [35] = assay: Induction of apoptosis in human WTK1 cells expressing p53 M237I mutant assessed as decrease in pro-caspase 3 level at 25 uM after 8 hrs by Western blot analysis; type: functional, cell-based; in short: as §6
NH32 [36] = assay: Induction of apoptosis in p53 deficient human NH32 cells assessed as decrease in pro-caspase 3 level at 25 uM after 8 hrs by Western blot analysis; type: functional, cell-based; in short: as §6
[37] = Cell cycle arrest in human WTK1 cells expressing p53 M237I mutant assessed as accumulation at sub-G0/G1 phase at 25 uM after 72 hrs by flow cytometry; type: functional, cell-based; in short: as §8
[38] = Cell cycle arrest in p53 deficient human NH32 cells assessed as accumulation at sub-G0/G1 phase at 25 uM after 72 hrs by flow cytometry; type: functional, cell-based; in short: as §8
NH32 [39] = assay: Induction of apoptosis in p53 deficient human NH32 cells assessed as reduction of Bcl-Xl level at 25 uM after 8 hrs by Western blot analysis; type: functional, cell-based; in short: as §7
TK6 [40] = assay: Induction of apoptosis in human TK6 cells expressing wild type p53 assessed as reduction of Bcl-Xl level at 25 uM after 8 hrs by Western blot analysis; type: functional, cell-based; in short: as §7
TK6 [41] = assay: Induction of apoptosis in human TK6 cells expressing wild type p53 assessed as decrease in pro-caspase 3 level at 25 uM after 8 hrs by Western blot analysis; type: functional, cell-based; in short: as §6
TK6 [42] = assay: Induction of apoptosis in human TK6 cells expressing wild type p53 assessed as early stage apoptotic cell population at 25 uM after 8 hrs using annexin-V and 7-ADD staining by flow cytometry; type: functional; in short: as §5

In the case of `NCCNC(=O)C(F)F`, the Activity [1] is reported as “inactive” and the Activity (TK6 [2]) is reported as “Not toxic”.
With `O=C(CCNC(=O)C(F)F)c1ccccc1` the Activity [1] was “inactive” and the Activity (TK6 [2]) was “Not toxic”.
In the case of `COc1cccc2c1C(=O)c1c(O)c3c(c(O)c1C2=O)C[C@@](O)(C(=O)CO)C[C@@H]3O[C@H]1C[C@H](N)[C@H](O)[C@H](C)O1`, the Activity (TK6 [3]) is reported as “Active”, the Activity (TK6 [4]) is reported as “Active” and the Activity (TK6 [5]) is reported as “Active”. For the same compound, the Activity (WTK1 [6]) was “Active”, the Activity (TK6 [7]) was “Active” and the Activity (WTK1 [8]) was “Active”. The Activity (WTK1 [9]) was “inactive”, the Activity [10] was “inactive” and the Activity (NH32 [11]) was “Active”. For the same compound, the Activity (NH32 [12]) was “Active”, the Activity [13] was “inactive” and the Activity (TK6 [14]) was “Active”. The Activity (WTK1 [15]) was “inactive”, the Activity (TK6 [16]) was “inactive” and the Activity (WTK1 [17]) was “Active”. The Activity [18] was “Active”, the Activity (WTK1 [19]) was “inactive” and the Activity (NH32 [20]) was “Active”. The Activity (WTK1 [21]) was “Active” and the Activity (TK6 [22]) was “inactive”.
With `O=C1C2CCN(CC2)C1(CO)CO` the Activity (TK6 [23]) was 1.3%, the Activity (NH32 [24]) was “inactive” and the Activity (TK6 [25]) was 66.1%. For the same compound, the Activity (WTK1 [26]) was “inactive”, the Activity (WTK1 [27]) was “inactive” and the Activity (WTK1 [28]) was “inactive”. The Activity [29] was “Active”, the Activity (TK6 [30]) was “inactive” and the Activity (TK6 [31]) was “inactive”. The Activity (TK6 [32]) was 17.6%, the Activity (WTK1 [9]) was “inactive” and the Activity (NH32 [33]) was “inactive”. For the same compound, the Activity (TK6 [34]) was “inactive”, the Activity (WTK1 [35]) was “inactive” and the Activity (TK6 [16]) was “inactive”. For the same compound, the Activity (WTK1 [19]) was “inactive”, the Activity (NH32 [36]) was “inactive” and the Activity [37] was “Active”. The Activity (TK6 [22]) was “inactive”, the Activity [38] was “Active” and the Activity (NH32 [39]) was “inactive”. The Activity (TK6 [40]) was “Active”, the Activity (TK6 [41]) was “inactive” and the Activity (TK6 [42]) was 14.9%.
